# According to ChEMBL document CHEMBL3739417, “Synthesis and biological evaluation of novel 4,5-disubstituted 2H-1,2,3-triazoles as cis-constrained analogues of combretastatin A-4” (2015):
# Activity calls are given as the source filed them. The calls are words filed in the database; no cut-off is given here.
# Tests used:
# [1] = Inhibition of colony formation in rat 9LSF cells after 24 hrs by crystal violet staining; assay type: functional; settings: read-out: LD50 (the source's name)
# In short: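 9LSF rat gliosarcoma cells exposed for 24 hours at 1 nM, 3 nM, 10 nM, 30 nM, 100 nM, 1 μM or 10 μM. Then trypsinized, counted, seeded in triplicate and incubated at 37°C until colonies exceeded 50 cells. Flasks with fewer than 50,000 cells got 50,000 lethally irradiated A549 feeder cells first. Colonies fixed, crystal violet-stained and counted. LD50 from four-parameter logistic fit, mean ± SEM of 3 independent experiments.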
# [2] = Cell cycle arrest in rat 9LSF cells assessed as accumulation at G2/M phase at 50 nM after 24 hrs by propidium iodide based flow cytometry; assay type: functional
# In short: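 9LSF rat gliosarcoma cells were exposed to 50 nM compound for 24 h alongside untreated controls. Cells were then trypsinized, counted, rinsed in PBS and fixed in ice-cold 70% EtOH/PBS at 10⁶ cells/mL, then held at 4°C. For analysis, 10⁶ cells were pelleted, rinsed three times in PBS and resuspended in 1 mL PBS with 1 µL PI (12.5 mg/mL stock in DMSO). The G2/M fraction was read by flow cytometry.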
smiles,measurement,setting,value
COc1ccc(-c2n[nH]nc2-c2cc(OC)c(OC)c(OC)c2)cc1O,CC50,[1],7.5 nM
same,Activity,[2],Active
